The record followed here is ChEMBL document CHEMBL2046351, “Discovery of cyclic sulfone hydroxyethylamines as potent and selective β-site APP-cleaving enzyme 1 (BACE1) inhibitors: structure-based design and in vivo reduction of amyloid β-peptides” (J Med Chem, 2012).

Series [1] can be described thus: Ratio of drug uptake in brain to blood in C57BL/6 mouse at 6 umol/kg, po dosed in carboxymethyl cellulose 0.5% w/v in water/Tween 80 (99.5/0.5, v/v) measured 4 hrs post dosing by LC/MS/MS analysis. Type of series: ADME, organism-based. In a few lines: (§1)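 Male C57BL/6 mice dosed by oral gavage, 10 mL/kg. Blood sampled 0.25, 0.5, 1, 2, 4, 6 h; brain at 1 and/or 4 h; n = 3 per time. Blood acetonitrile-precipitated, brain water-homogenized then precipitated; LC-MS/MS with weighted linear calibration.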

The nature of series [2]: Ratio of drug uptake in brain to blood in C57BL/6 mouse at 60 umol/kg, po dosed in carboxymethyl cellulose 0.5% w/v in water/Tween 80 (99.5/0.5, v/v) measured 1 hr post dosing by LC/MS/MS analysis. The class given is ADME, organism-based. The method, boiled down:
as §1

Series [3] deals with Brain. Description: Drug uptake in C57BL/6 mouse brain at 2 umol/kg, iv dosed in N-methyl pyrrolidone/blank plasma (10:90 v/v) measured 4 hrs post dosing by LC/MS/MS analysis. The class given is ADME, organism-based. To be noted: in vivo. In a few lines:
(§2)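 Male C57BL/6 mice, saphenous vein injection under light anesthesia, 5 mL/kg. Blood at 5, 30 min and 1, 2, 4, 6, 8 h; brain at 5 min, 1, 4, 8 h; n = 3/time. LC-MS/MS after acetonitrile precipitation (brain water-homogenized). Noncompartmental analysis, 1/Y weighting, terminal slope from ≥3 points.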

A short description of series [4]: Drug uptake in C57BL/6 mouse blood at 60 umol/kg, po dosed in carboxymethyl cellulose 0.5% w/v in water/Tween 80 (99.5/0.5, v/v) measured 1 hr post dosing by LC/MS/MS analysis. Particulars: read-out: Drug uptake. The class given is ADME, organism-based. In a few lines:
as §1

The nature of series [5]: Ratio of drug uptake in brain to blood in C57BL/6 mouse at 2 umol/kg, iv dosed in N-methyl pyrrolidone/blank plasma (10:90 v/v) measured 4 hrs post dosing by LC/MS/MS analysis. Type of series: ADME, organism-based. In a few lines:
as §2

The target of the next series is Cathepsin D (Homo sapiens, UniProt P07339). As to the kind of experiment: Inhibition of human recombinant CatD using Mca-GKPILFFRLK(DNP)-dR-NH2 as substrate after 1 hr by fluorescence analysis.
The nature of series [6]: Drug uptake in C57BL/6 mouse blood at 6 umol/kg, po dosed in carboxymethyl cellulose 0.5% w/v in water/Tween 80 (99.5/0.5, v/v) measured 1 hr post dosing by LC/MS/MS analysis. Type of series: ADME, organism-based. To be noted: read-out: Drug uptake. In a few lines:
as §1

Series [7] relates to Brain. As to the kind of experiment: Drug uptake in C57BL/6 mouse brain at 6 umol/kg, po dosed in carboxymethyl cellulose 0.5% w/v in water/Tween 80 (99.5/0.5, v/v) measured 1 hr post dosing by LC/MS/MS analysis. Type of series: ADME, organism-based. To be noted: in vivo. The method, boiled down: as §1
The nature of series [8]: Ratio of drug uptake in brain to blood in C57BL/6 mouse at 6 umol/kg, po dosed in HS15/propylenglycol/citrate buffer, pH 4.75, 50 mM (10/5/85, v/v/v) measured 1 hr post dosing by LC/MS/MS analysis. Type of series: ADME, organism-based. In a few lines:
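Male C57BL/6 mice received the dose by oral gavage at 10 mL/kg. Blood and brain were collected at 1 and/or 4 h postdose. Brain was homogenised in water, and both matrices were extracted by acetonitrile precipitation and quantified by LC-MS/MS. The ratio is mean brain (nmol/g) over mean blood (nmol/mL) concentration, n = 3.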

Cathepsin D, sequence (P07339 65-162 limits assumed): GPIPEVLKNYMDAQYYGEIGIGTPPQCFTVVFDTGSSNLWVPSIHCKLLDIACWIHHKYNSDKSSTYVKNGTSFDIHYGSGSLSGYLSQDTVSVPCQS
Cathepsin D, sequence (P07339 169-412 limits assumed): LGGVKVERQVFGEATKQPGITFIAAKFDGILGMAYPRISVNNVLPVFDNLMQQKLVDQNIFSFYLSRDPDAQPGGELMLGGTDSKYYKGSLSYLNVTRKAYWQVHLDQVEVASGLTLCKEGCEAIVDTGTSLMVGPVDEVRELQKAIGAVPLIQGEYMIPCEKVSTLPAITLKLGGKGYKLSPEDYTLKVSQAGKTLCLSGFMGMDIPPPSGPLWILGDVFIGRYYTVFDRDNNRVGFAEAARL

What is called Kp is tissue or fluid exposure divided by exposure in the circulation. What is called IC50 is the concentration that inhibits the measured activity by half. Consider `CC(C)(C)c1cccc(CN[C@H]2CS(=O)(=O)C[C@@H](Cc3cc(F)c(N)c(OCC(F)(F)F)c3)[C@@H]2O)c1`, for which the Kp at 4 h in [1] amounted to 11; in series [5], 1. Besides, the Kp at 1 h in series [2] is 0.3. For the same molecule, the Drug uptake with Brain [3] is given as 0.01 nmol/g; with Brain [7], 0.08 nmol/g. Also, the concentration at 1 h in series [4] was determined as 4100 nM; in [6], 30 nM. In addition, the IC50 at Cathepsin D was determined as 690 nM.
`CC(C)(C)c1cccc(CN[C@H]2CS(=O)(=O)C[C@@H](Cc3cc(F)c(N)c(OC(C(F)(F)F)C(F)(F)F)c3)[C@@H]2O)c1`: the Kp at 1 h in series [8] turned out to be 0.3.
